According to ChEMBL document CHEMBL1155742, “Phomoxanthones A and B, novel xanthone dimers from the endophytic fungus Phomopsis species” (J Nat Prod, 2001):
≈ marks a conversion by molar mass, not a printed value.

Key:
Vero = test: Cytotoxicity against african green monkey Vero cells by SRB assay; format: cell-based; conditions: Chlorocebus sabaeus
In short: (§1)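 Purified compounds tested for cytotoxicity by a colorimetric method on human epidermoid carcinoma KB, human breast cancer BC-1 and African monkey kidney fibroblast Vero cells. Values are IC50 in µg/mL. Ellipticine served as the standard for KB and BC-1.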

[1] = Cytotoxicity against human BC1 cells by SRB assay; format: functional, cell-based; in short: as §1
[2] = test system: Mycobacterium tuberculosis; test: Antitubercular activity against Mycobacterium tuberculosis H37Ra by microplate Alamar blue assay; format: functional
In short: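 Growth inhibition of M. tuberculosis H37Ra measured by Microplate Alamar Blue Assay; activity reported as MIC in µg/mL.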

Plasmodium falciparum = test: Antimalarial activity against multidrug-resistant Plasmodium falciparum K1 by [3H]hypoxanthine uptake; format: functional, organism-based
In short: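 Multidrug-resistant P. falciparum K1 tested in vitro by microculture radioisotope technique. IC50 is the concentration giving 50% reduction of parasite growth, measured as [3H]-hypoxanthine uptake, reported in µg/mL.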

KB = test: Cytotoxicity against human KB cells by SRB assay; format: functional, cell-based; in short: as §1

Structure (SMILES) | IC50 (Vero) | IC50 [1] | MIC [2] | IC50 (Plasmodium falciparum) | IC50 (KB)
CC(=O)OC[C@]12Oc3c(-c4ccc(O)c5c4O[C@@]4(COC(C)=O)C(=C(O)C[C@@H](C)[C@H]4OC(C)=O)C5=O)ccc(O)c3C(=O)C1=C(O)C[C@@H](C)[C@H]2OC(C)=O [PHOMOXANTHONE A] | 1.4 µg/mL (≈ 1.86 µM) | 0.51 µg/mL (≈ 0.679 µM) | 0.5 µg/mL (≈ 0.666 µM) | 0.11 µg/mL (≈ 0.147 µM) | 0.99 µg/mL (≈ 1.32 µM)
C[C@@H]1CC[C@H]2[C@@H](C)C(=O)O[C@@H]3O[C@@]4(C)CC[C@@H]1[C@]32OO4 [ARTEMISININ] | – | – | – | 0.0011 µg/mL (≈ 0.0039 µM) | –
C[C@@H]1CC(O)=C2C(=O)c3c(O)ccc(-c4ccc(O)c5c4O[C@@]4(CO)C(=C(O)C[C@@H](C)[C@H]4O)C5=O)c3O[C@]2(CO)[C@@H]1O [DEACETYLPHOMOXANTHONE A] | > 50 µg/mL | > 20 µg/mL | > 200 µg/mL | > 20 µg/mL | > 20 µg/mL
NC[C@H]1O[C@H](O[C@H]2[C@H](O)[C@@H](O[C@H]3O[C@H](CO)[C@@H](O)[C@H](N)[C@H]3O)[C@H](N)C[C@@H]2N)[C@H](O)[C@@H](O)[C@@H]1O.O=S(=O)(O)O [KANAMYCIN SULFATE] | – | – | 2.5 µg/mL | – | –
Cc1c2ccncc2c(C)c2c1[nH]c1ccccc12 [ELLIPTECINE] | – | 0.6 µg/mL (≈ 2.44 µM) | – | – | 0.46 µg/mL (≈ 1.87 µM)
NNC(=O)c1ccncc1 [ISONIAZID] | – | – | 0.05 µg/mL (≈ 0.365 µM) | – | –
CC(=O)OC[C@]12Oc3ccc(-c4ccc(O)c5c4O[C@@]4(COC(C)=O)C(=C(O)C[C@@H](C)[C@H]4OC(C)=O)C5=O)c(O)c3C(=O)C1=C(O)C[C@@H](C)[C@H]2OC(C)=O [PHOMOXANTHONE B] | 1.8 µg/mL (≈ 2.4 µM) | 0.7 µg/mL (≈ 0.932 µM) | 6.25 µg/mL (≈ 8.33 µM) | 0.33 µg/mL (≈ 0.44 µM) | 4.1 µg/mL (≈ 5.46 µM)
